From ChEMBL document CHEMBL1155584, “Bioactive compounds from Psorothamnus junceus” (J Nat Prod, 2000)
Values after ≈ are worked out from the molar mass of the structure shown.

How the values were obtained:
Type in all cases: functional
A549 = test: Cytotoxicity against human A549 cells by MTT assay
How it was run: (§1)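 Human tumour lines (A-549 lung carcinoma, MCF-7 breast carcinoma, HT-29 colon adenocarcinoma, SK-MEL-5 melanoma from an axillary node metastasis, Malme-3M melanoma from a lung metastasis) tested with a standard MTT protocol. Adriamycin served as the positive control. Results are reported as GI50.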

MCF7 = test: Cytotoxicity against human MCF7 cells by MTT assay; how it was run: as §1
HT-29 = test: Cytotoxicity against human HT29 cells by MTT assay; how it was run: as §1
SK-MEL-5 = test: Cytotoxicity against human SK-MEL-5 cells by MTT assay; how it was run: as §1
Malme-3M = test: Cytotoxicity against human MALME-3M cells by MTT assay; how it was run: as §1

| SMILES | GI50 (A549) [µg/mL] | GI50 (MCF7) [µg/mL] | GI50 (HT-29) [µg/mL] | GI50 (SK-MEL-5) [µg/mL] | GI50 (Malme-3M) [µg/mL] |
| --- | --- | --- | --- | --- | --- |
| COC1=C(C)C(=O)C(C)(C)C(=O)/C1=C1\C=Cc2ccccc2O1 [DALRUBONE] | 0.2 (≈ 0.644 µM) | 1 (≈ 3.22 µM) | 0.02 (≈ 0.0644 µM) | 0.4 (≈ 1.29 µM) | 2 (≈ 6.44 µM) |
| COc1cccc2c1C(=O)c1c(O)c3c(c(O)c1C2=O)C[C@@](O)(C(=O)CO)C[C@@H]3O[C@H]1C[C@H](N)[C@H](O)[C@H](C)O1 [DOXORUBICIN] | 0.04 (≈ 0.0736 µM) | 0.2 (≈ 0.368 µM) | 0.06 (≈ 0.11 µM) | 0.03 (≈ 0.0552 µM) | 0.1 (≈ 0.184 µM) |
| CC1(C)C(=O)C(=C2C=Cc3ccccc3O2)C(=O)C(C)(C)C1=O [EMORYDONE] | 3 (≈ 9.67 µM) | 3 (≈ 9.67 µM) | 4 (≈ 12.9 µM) | 3 (≈ 9.67 µM) | 1 (≈ 3.22 µM) |
| CC(=O)C1=c2oc3c(c2Oc2ccccc21)C(=O)C(C)(C)C(=O)C=3C [PSOROTHAMNONE A] | 40 (≈ 119 µM) | 60 (≈ 178 µM) | 50 (≈ 149 µM) | 20 (≈ 59.5 µM) | 60 (≈ 178 µM) |
| CC1=c2oc3c(c2C(=O)C(C)(C)C1=O)Oc1ccccc1C=3 [PSOROTHAMNONE B] | 30 (≈ 102 µM) | 40 (≈ 136 µM) | 30 (≈ 102 µM) | 40 (≈ 136 µM) | 40 (≈ 136 µM) |
